rRNA inh HTS – selective bacterial rRNA inhibition in E. coli; GFP signal change (wild-type ribosome), % (test concentration not listed); actives 1.6% (n = 350,000); AID 720706; E. coli WT GFP vs humanized-ribosome RFP mutants, fluorescence, 24 h; stronger effect = lower value; DMSO median 0, no signal -100;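 active = significant combined selectivity score with lowered wild-type GFP, culture density cut under 30%, mutant RFP and density less affected; inactive = any of these conditions unmet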
Env fusion inh – HIV envelope-mediated fusion inhibition; HeLa-JRFL Env/CEM21 cell fusion, luciferase; inhibition, % at 12.3 µM; actives 1.1% (n = 360,000); AID 651610;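 active = mean replicate inhibition score of at least 50 and every replicate individually at or above 50; inconclusive = only one of the two criteria met; inactive = mean below 50 and not all replicates reaching 50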
PGC1a acetyl inh – modulators of PGC1a acetylation. AID 651687. inhibition, % at 15.6 µM. actives 0.17% (n = 350,000). U2OS PGC1a acetylation, AlphaScreen anti-acetyl-lysine; with virally co-expressed GCN5 acetyltransferase;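 active = every replicate shows inhibition of at least 40%; inconclusive = mean inhibition at least 40% but some replicate below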
Cneo AK release – Cryptococcus neoformans lysis via adenylate kinase release; C. neoformans lysis, adenylate kinase release luminescence, 4 h; normalised: neutral wells 0, clomiphene wells 100; lysis activity, % at 15 µM; actives 0.2% (n = 360,000);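 active = mean lysis activity across replicates of at least 80%, whatever share of replicates individually reach that level; inactive = mean lysis activity below 80%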
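Test system: log-phase Cryptococcus neoformans yeast cells. Input: 5 × 10^6 yeast cells/mL. Medium: fresh YPD growth medium. Doses: single dose. Incubation: static 4 h at 37 °C with compound, 1 h detection. Measured by: luminescent adenylate kinase detection reagent. Read-out: signal increase indicating cell lysis. Benchmarks: Clomiphene.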
FGF22 binding – FGF22 (human) thermal shift binding. activity (Tm shift, normalised), % at 9.99 µM. recombinant FGF22 thermal shift, SYPRO orange fluorescence; percent of sucrose octasulfate shift, DMSO zero. actives 1.5% (n = 340,000). Q9HCT0;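 active = mean Tm shift, scaled 0 neutral to 100 positive control, at about 1.3% or above, every replicate too, limit read from the data; inconclusive = no clear call, values can overlap the other calls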
Target sequence (Q9HCT0 whole entry, looked up): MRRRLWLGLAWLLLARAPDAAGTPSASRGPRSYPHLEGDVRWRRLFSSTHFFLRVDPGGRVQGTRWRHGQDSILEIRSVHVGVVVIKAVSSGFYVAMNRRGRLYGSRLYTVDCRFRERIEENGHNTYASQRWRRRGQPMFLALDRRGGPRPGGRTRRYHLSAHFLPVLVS
ERAP1 inh – ERAP1 (human) enzyme inhibition | recombinant ERAP1, Leu-AMC fluorescence, 60 min | actives 0.15% (n = 340,000) | AID 652197 | inhibition, % at 10.7 µM | Q9NZ08;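 active = mean replicate inhibition of at least 30%, or all replicates individually reaching that 30% level; inactive = mean below 30% and not every replicate reaching it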
Of the large screens only hits and unclear results are named; the others gave an inactive call; [ ] = dose if it differs, or a comment. A selection: hits, their analogues and other compounds. The true share with any hit is near 3.5%.

CCOC(=O)CN1C(=O)N(c2ccccc2OC)S(=O)(=O)c2ccccc21	none (no result: PGC1a acetyl inh)
COc1ccccc1C(=O)NC(=O)CSc1ccc(C)c(C)c1	FGF22 binding 43 (no result: rRNA inh HTS, PGC1a acetyl inh, Cneo AK release)
CC(=O)N[C@@H]1CC[C@H](CCNC(=O)C2CCC2)O[C@@H]1CO	none
CCN(CC)CCN(C(=O)Cn1nnc(-c2ccc(OC)c(OC)c2)n1)C(C(=O)NC1CCCC1)c1ccc(F)cc1 (stereo not given)	FGF22 binding 1.7 (no result: Env fusion inh)
C[C@@H]1CN([C@H](C)CO)C(=O)c2cc(NC(=O)Cc3ccccc3)ccc2O[C@@H](C)CCCCO[C@H]1CN(C)Cc1ccc(C(=O)O)cc1	none
C[C@H](CO)N1C[C@H](C)[C@H](CN(C)C(=O)Cc2ccccc2)OCc2ccccc2-c2c(n(C)c3ccccc23)C1=O	Env fusion inh 58[16.7 µM] (no result: Cneo AK release, FGF22 binding, ERAP1 inh)
Cc1nc(SCC(=O)O)n[nH]1	none (no result: Cneo AK release)
Cc1noc(C)c1NC(=O)N(C)C[C@H]1OCCCC[C@H](C)Oc2ccc(NC(=O)c3ccccc3)cc2C(=O)N([C@H](C)CO)C[C@@H]1C	Env fusion inh 67.5[16.7 µM] (no result: FGF22 binding)
CCC(C(=O)NC1CCCC1)N(Cc1cccs1)C(=O)Cn1nnc(-c2ccc(OC)c(OC)c2)n1 (stereo not given)	none (no result: rRNA inh HTS, Env fusion inh, FGF22 binding, ERAP1 inh)
COc1ccc([C@H]2CC(=O)C=C(c3cccc(C(C)C)c3)C2)cc1OC	Env fusion inh 63
Cc1ccc(-n2nnnc2-c2cccc(C)c2)cc1	none (no result: Cneo AK release)
COc1ccc(CCN(C)Cc2nc(Cc3ccc(OC)c(OC)c3)no2)cc1OC	none (no result: ERAP1 inh)
Cc1cccc(C(=O)NC(C(=O)Nc2nc(-c3ccccn3)cs2)C(C)C)c1 (stereo not given)	rRNA inh HTS -35 (no result: Cneo AK release)
CC(Sc1nnc2ccccn12)C(N)=O (stereo not given)	FGF22 binding 43.2
COc1ccccc1-n1c(SCC(=O)Nc2nnc(C)s2)nc2c(c1=O)SCC2	none (no result: rRNA inh HTS, FGF22 binding, ERAP1 inh)
CCCN(CCC)C(=O)c1cc2c(=O)n3cccc(C)c3nc2s1	Env fusion inh 58
CCOC(=O)c1cnc(-n2nc(C)cc2C)nc1NC1CCCC1	rRNA inh HTS -49
O=C(CN1CCN(Cc2ccccc2)CC1)N/N=C/C=C/c1ccccc1[N+](=O)[O-]	none (no result: PGC1a acetyl inh, Cneo AK release)
CCOc1ccc(NC(=S)NCc2cccnc2)cc1	rRNA inh HTS -20.0
COC(=O)[C@]1(C)N[C@H](CN(C)C(=O)Nc2ccc(C)cc2)[C@@H]2C(=O)N(Cc3ccccc3)C(=O)[C@@H]21	Env fusion inh 64 (no result: PGC1a acetyl inh)
CCS(=O)(=O)c1ccc(N=Nc2ccc(O)c3ncccc23)c(OC)c1	Env fusion inh 66 (no result: Cneo AK release, FGF22 binding)
CC(=O)c1ccc(N(C(=O)Cn2nnc(-c3ccccc3)n2)C(C(=O)NC2CCCCC2)c2ccccn2)cc1 (stereo not given)	none (no result: rRNA inh HTS, FGF22 binding, ERAP1 inh)
COC1OC(CO)C(O)C(O)C1O (stereo not given)	none (no result: Env fusion inh)
Cc1c(/C(O)=C2\C(=O)C(=O)N(CCN(C)C)C2c2cccnc2)cnn1-c1ccccc1 (stereo not given)	none (no result: rRNA inh HTS, Env fusion inh, FGF22 binding, ERAP1 inh)
COc1ccccc1NC(=O)c1ccccc1NS(=O)(=O)c1cccs1	none (no result: PGC1a acetyl inh, FGF22 binding)
CCSc1ccccc1C(=O)NCCCn1ccnc1	PGC1a acetyl inh 95 (no result: rRNA inh HTS, FGF22 binding, ERAP1 inh)
COC(=O)CN1C(=S)N(c2ccc(Cl)cc2)C(=O)C1CC(=O)Nc1ccccc1 (stereo not given)	none (no result: PGC1a acetyl inh, Cneo AK release)
COc1ccc(NC(=S)NNC(=O)c2ccc(S(=O)(=O)N3CCOCC3)cc2)cc1	FGF22 binding 1.4
COc1cc(/C=N/Nc2ncc(C(F)(F)F)cc2Cl)cc(OC)c1OC	FGF22 binding 43.4 (no result: PGC1a acetyl inh, Cneo AK release)
Cc1c(C)c2ccc(OCC(=O)NC(Cc3ccc(Cl)cc3)C(=O)O)cc2oc1=O (stereo not given)	none (no result: Env fusion inh)
COc1cccc(C(=O)CSc2nnc(CNS(=O)(=O)c3ccc(C)cc3)n2C)c1	PGC1a acetyl inh 89 (no result: rRNA inh HTS, Env fusion inh, Cneo AK release, FGF22 binding, ERAP1 inh)
O=C(NC(c1ccccc1)c1cnccn1)C1CCN(Cc2ccc(Cl)c(Cl)c2)CC1 (stereo not given)	none (no result: Env fusion inh)
CC(=O)Nc1ccc(NC(=O)C(C)OC(=O)c2ccc3ccccc3n2)cc1 (stereo not given)	none (no result: Env fusion inh, PGC1a acetyl inh)
CCOc1ccccc1C(=O)Nc1cc(=O)n(C)c(=O)n1C	none
CN(C)c1ccc([C@@H]2[C@@H]([N+](=O)[O-])[C@H]3C=Cc4ccccc4N3[C@H]2C(=O)c2ccc(Cl)cc2)cc1	rRNA inh HTS -28
CCCCN(C)CCCNC(=O)c1cc(=O)[nH]c2ccc(S(=O)(=O)N3CCCCC3C)cc12 (stereo not given)	Env fusion inh 59.7 (no result: PGC1a acetyl inh, Cneo AK release)
COC(=O)C1=C(C)N(Cc2ccccc2)C(=S)N[C@H]1c1ccccc1	none (no result: PGC1a acetyl inh)
O=S(=O)(NC1CCCCC1Oc1ccccc1)c1ccc(Cl)cc1 (stereo not given)	FGF22 binding 44
COc1ccc2c3c([nH]c2c1)[C@H](CO)N(C(=O)c1ccccn1)CC31CN(C(=O)C2CCCC2)C1	none (no result: Env fusion inh, PGC1a acetyl inh, Cneo AK release)
CN1CCN(C(=O)C[C@H]2C[C@@H]3c4cc(NS(C)(=O)=O)ccc4O[C@@H]3[C@H](CO)O2)CC1	Env fusion inh 64[16.7 µM]
COc1ccc(/C=N/N2C(=O)CSC2=S)cc1	none (no result: rRNA inh HTS, Env fusion inh, FGF22 binding, ERAP1 inh)
COc1ccc(C)cc1NC(=O)NNC(=O)C1CCC(C(C)(C)C)CC1 (stereo not given)	rRNA inh HTS -17 (no result: PGC1a acetyl inh, ERAP1 inh)
CCNC(=O)Nc1ccc2c(c1)C(=O)N(C)[C@@H]1CC[C@H](CC(=O)NCc3cccc(F)c3)O[C@H]1CO2	none (no result: ERAP1 inh)
O=C(C[n+]1ccc(/C=C/c2ccccc2)cc1)c1ccc2c(c1)OCCO2	none
C[C@H]1CN([C@@H](C)CO)C(=O)c2c(c3ccccc3n2C)-c2ccccc2CO[C@H]1CN(C)C(=O)CCC(F)(F)F	Env fusion inh 63[16.7 µM]
COc1ccc(-n2nc(C(=O)NCC(=O)NCC3COc4ccccc4O3)c3ccccc3c2=O)cc1 (stereo not given)	FGF22 binding 43 (no result: Cneo AK release)
O=C(CCc1n[nH]c(=O)[nH]c1=O)Nc1cccc([N+](=O)[O-])c1	FGF22 binding 44 (no result: rRNA inh HTS, PGC1a acetyl inh, Cneo AK release)
COc1ccc(/C=N\N2CCN(Cc3ccccc3Cl)CC2)cc1	none
O=C1C(Cl)=C(NCCc2ccccc2)C(=O)c2ccccc21	rRNA inh HTS -37
C[C@H]1CCCCO[C@H](CN(C)C(=O)NC2CCCCC2)[C@@H](C)CN([C@@H](C)CO)C(=O)c2cc(NS(=O)(=O)c3ccccc3)ccc2O1	none
O=C(NC1CCCc2ccccc21)c1ccc(Cl)nc1 (stereo not given)	none (no result: rRNA inh HTS, Env fusion inh, FGF22 binding, ERAP1 inh)
COc1ccc(-c2cc(=O)oc3cc(OCC(=O)NCC4CCC(C(=O)O)CC4)ccc23)cc1 (stereo not given)	none (no result: Env fusion inh)
CC(=O)Nc1ccc(Nc2nnc(-c3ccc(C)c(S(=O)(=O)NCCO)c3)c3ccccc23)cc1	none (no result: PGC1a acetyl inh)
O=C(Cn1cnc([N+](=O)[O-])n1)N/N=C/c1ccc2ccccc2c1	FGF22 binding 43.7 (no result: PGC1a acetyl inh, Cneo AK release)
COCc1cc(C)nc(OCC(=O)N/N=C/c2ccc(OC)c(O)c2)c1C#N	FGF22 binding 44.2 (no result: PGC1a acetyl inh, Cneo AK release)
CCOC(=O)c1nc(S(C)(=O)=O)ncc1N1CCOCC1	none (no result: rRNA inh HTS, Env fusion inh, FGF22 binding, ERAP1 inh)
CCOc1ccccc1NC(=O)NCc1ccccc1	none (no result: Cneo AK release)

Screening results: PubChem, Broad Institute
